RGS4 pot: potentiators or activators of RGS4; HEK293 M3R/inducible RGS4, carbachol calcium flux Fluo4; stronger effect = lower value; B-score at 10 µM; actives 0.92% (n = 310,000); AID 463111;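 active = B-score of the integrated calcium signal more than 4 SD below the library mean, with starting fluorescence not abnormally high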;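 also: negative B-score means reduced calcium response which marks RGS4 activation or potentiation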
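Material: Inducible-RGS4 HEK293 cells carrying M3 receptor; also added: carbachol at ECmax as muscarinic agonist stimulus; incubation: compound preincubation 20 min at room temperature before agonist; signal: Fluo4-AM (2 µM) calcium-flux fluorescence, kinetic read; measure: integrated calcium ratio converted to B score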
MrgX1 ag: agonists of human MrgX1 receptor | MrgX1-HEK293 cells, Fluo-4 calcium fluorescence, agonist mode; stronger effect = higher value | B-score at 10 µM | actives 0.44% (n = 310,000) | AID 588627;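 active = calcium response B-score plate-corrected fluorescence ratio at least 3 library SD, with starting fluorescence B-score inside 5 SD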
Target sequence (Q96LB2 whole entry, looked up): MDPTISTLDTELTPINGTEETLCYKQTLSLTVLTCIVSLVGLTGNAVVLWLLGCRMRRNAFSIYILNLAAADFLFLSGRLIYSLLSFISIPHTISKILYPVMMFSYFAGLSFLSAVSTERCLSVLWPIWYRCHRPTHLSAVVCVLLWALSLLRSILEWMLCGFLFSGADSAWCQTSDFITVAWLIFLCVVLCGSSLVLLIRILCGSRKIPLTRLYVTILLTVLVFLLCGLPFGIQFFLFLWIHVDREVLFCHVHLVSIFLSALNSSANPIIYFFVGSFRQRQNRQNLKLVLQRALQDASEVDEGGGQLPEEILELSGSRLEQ
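Material: MrgX1-expressing HEK293 cells / Dosing: compound as first of three additions / Incubation: overnight seeding, then 1 h dark dye loading / Signal: Fluo-4 NW calcium fluorescence / Evaluation: B-scored fluorescence response ratio / Benchmarks: positive and negative control wells on each plate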
RGS4 block: human RGS4 inhibition; P49798; HEK293 M3R/RGS4 inducible, Fluo-4 calcium flux; stronger effect = higher value; triggered by carbachol at its EC20; B-score at 10 µM; actives 0.45% (n = 310,000);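 active = B-score, a plate-corrected calcium signal, over three deviations above library mean, with baseline fluorescence within five deviations of library mean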;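 also: RGS4 expression induced by doxycycline in cells with stable M3 receptor; B-score is computed from the integrated fluorescence ratio over baseline after carbachol; higher B-score means a larger calcium signal and so more RGS4 inhibition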
Target sequence (P49798 whole entry, looked up): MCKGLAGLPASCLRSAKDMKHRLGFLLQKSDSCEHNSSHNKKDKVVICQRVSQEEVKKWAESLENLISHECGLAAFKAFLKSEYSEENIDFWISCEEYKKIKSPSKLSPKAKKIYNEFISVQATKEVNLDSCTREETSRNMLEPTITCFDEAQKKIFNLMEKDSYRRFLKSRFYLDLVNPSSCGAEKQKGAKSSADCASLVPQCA
MrgX1 antag: human MrgX1 receptor antagonism, primary screen; MRGX1-HEK293 calcium flux, Fluo-4, BAM8-22 antagonism; stronger effect = lower value; B-score at 10 µM; actives 1.3% (n = 310,000); AID 588676;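 active = calcium-response B-score plate-corrected more than 3 library SD below zero, starting fluorescence within 5 deviations, no agonist response on first addition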;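 also: peak minus trough fluorescence over baseline after final BAM8-22 challenge near maximal dose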
MrgX1 PAM: human MrgX1 positive allosteric modulation, primary screen. actives 0.63% (n = 310,000). AID 588675. MrgX1-HEK293, Fluo-4 calcium flux, FDSS; stronger effect = higher value. B-score at 10 µM;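 active = plate-corrected calcium response at least 3 library SD above typical, normal starting fluorescence, not activating the receptor alone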;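 also: compound read alongside a low EC10 to EC30 dose of BAM8-22 agonist; peak minus trough fluorescence over baseline measured at the second addition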
RGS4 act valid: RGS4 activation, validation assay; AID 602282; HEK293 M3R/RGS4 inducible, carbachol calcium flux Fluo4; shares compounds with RGS4 pot; actives 89% (n = 1,100); inhibition, % at 10 µM;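 active = inhibition above 3 SD of the buffer control wells, cut at about 41% in these data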;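 also: signal is the integrated peak-minus-minimum Fluo4 fluorescence over baseline ratio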
RGS4 act ctr: counter-screen for RGS4 activators: effect in non-induced cells | AID 602283 | shares compounds with RGS4 pot | actives 82% (n = 1,100) | inhibition, % at 10 µM | HEK293 M3R non-induced RGS4, Fluo4 calcium flux; after carbachol challenge at its EC90;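 active = inhibition exceeding 3 SD of buffer-only control wells, cut at about 26% in these data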;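 also: percent drop in integrated peak-minus-baseline over baseline Fluo4 ratio after carbachol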
MrgX1 ag reconf: human MrgX1 agonism, re-confirmation screen; actives 78% (n = 600); activation, % at 10 µM; shares compounds with MrgX1 ag; MrgX1-HEK293, Fluo-4 calcium fluorescence, FDSS;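 active = calcium signal rise, corrected for plate position, at least 3 library SD high, with starting brightness within 5 such deviations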
MrgX1 ant reconf: human MrgX1 receptor antagonism, re-confirmation screen; actives 19% (n = 2,300); shares compounds with MrgX1 antag; remaining BAM8-22 calcium response % of control (stronger effect = lower value), % at 10 µM; MrgX1-HEK293, BAM8-22 calcium flux, Fluo-4; stronger effect = lower value;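 active = remaining agonist calcium response no higher than 100% minus 3 SD of agonist-only control wells, with starting fluorescence near control levels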;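 also: agonist BAM8-22 given at a near maximal EC90 to ECmax level; peak minus minimum fluorescence divided by baseline after agonist addition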
HEK293 Ca flux: counter-screen for MrgX1 antagonists: effect in parental HEK293 cells; shares compounds with MrgX1 antag; Fluo-4 calcium fluorescence, FDSS; fluorescence ratio F(max-min)/F0 at 10 µM; actives 2% (n = 4,000); AID 624111;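 active = duplicate-averaged calcium fluorescence ratio at least three times the standard deviation of buffer wells, a nonspecific response in parental cells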
HEK293 Ca counter: MrgX1 allosteric activator counter-screen hit in parental HEK293 cells. fluorescence ratio F(max-min)/F0 at 10 µM. actives 0.4% (n = 4,000). shares compounds with MrgX1 antag. parental HEK293 calcium flux, Fluo-4 fluorescence ratio; stronger effect = higher value;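 active = calcium fluorescence ratio, averaged over duplicates, at least 3 SD of the buffer-well ratio, meaning a nonspecific response in receptor-free cells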;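 also: untransfected parental HEK293 lacking MrgX1 used as counterscreen for MrgX1 allosteric activators; fluorescence change taken during the second addition on a kinetic imager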
HEK293 Ca cntr2: activity in parental HEK293 cells lacking MrgX1 receptor; shares compounds with MrgX1 antag; Fluo-4 calcium fluorescence (FDSS); stronger effect = higher value; fluorescence ratio F(max-min)/F0 at 10 µM; actives 8.7% (n = 4,000); AID 624115;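 active = calcium fluorescence ratio at least three times the spread of buffer wells, meaning a non-specific response in parental cells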
* = called active by the depositor. An excerpt weighted towards active compounds, which were near 3.5% of everything screened.

What do the screens show for `CC1(C)CC(=O)C2=C(C1)Nc1ccccc1NC2`?
RGS4 pot: -7.9*; MrgX1 ag: 34*; RGS4 block: inactive; MrgX1 antag: inactive; MrgX1 PAM: inactive; RGS4 act valid: 0; RGS4 act ctr: 0; MrgX1 ag reconf: inactive; HEK293 Ca flux: inactive; HEK293 Ca counter: inactive; HEK293 Ca cntr2: inactive

What do the screens show for `OCCCNc1ncnc2oc(-c3ccccc3)c(-c3ccccc3)c12`?
RGS4 pot: -8.4*; MrgX1 ag: inactive; RGS4 block: inactive; MrgX1 antag: -5*; MrgX1 PAM: inactive; RGS4 act valid: 0; RGS4 act ctr: 0; MrgX1 ant reconf: inactive; HEK293 Ca flux: inactive; HEK293 Ca counter: inactive; HEK293 Ca cntr2: inactive

What do the screens show for `O=C(O)c1cc(NC(=O)c2ccco2)cc(NC(=O)c2ccco2)c1`?
RGS4 pot: inactive; MrgX1 ag: inactive; RGS4 block: inactive; MrgX1 antag: inactive; MrgX1 PAM: inactive

What do the screens show for `O=C(c1ccc([N+](=O)[O-])cc1)N1CCN(C(=O)C2CCCCC2)CC1`?
RGS4 pot: inactive; MrgX1 ag: inactive; RGS4 block: inactive; MrgX1 antag: inactive; MrgX1 PAM: inactive

What do the screens show for `CCCOc1ccc(C(=O)NC(=S)NNC(=O)c2c(-c3ccccc3)noc2C)cc1`?
RGS4 pot: -11*; MrgX1 ag: 105*; RGS4 block: inactive; MrgX1 antag: inactive; MrgX1 PAM: inactive; RGS4 act valid: 92*; RGS4 act ctr: 82*; MrgX1 ag reconf: 690%*; HEK293 Ca flux: inactive; HEK293 Ca counter: inactive; HEK293 Ca cntr2: 115*

Results for COc1ccc(-n2nc3c(c2NC(=O)COc2ccccc2F)CS(=O)(=O)C3)cc1 ?
RGS4 pot: inactive; MrgX1 ag: inactive; RGS4 block: inactive; MrgX1 antag: inactive; MrgX1 PAM: inactive

How did Cc1cc(C)nc(/N=C(\N)Nc2ccc(OCc3ccccc3)cc2)n1 do in these assays?
RGS4 pot: -10*; MrgX1 ag: 161*; RGS4 block: inactive; MrgX1 antag: inactive; MrgX1 PAM: inactive; RGS4 act valid: 87*; RGS4 act ctr: 62*; MrgX1 ag reconf: 590%*; HEK293 Ca flux: inactive; HEK293 Ca counter: inactive; HEK293 Ca cntr2: 128*

Results for Cc1oc2c(cc(NS(=O)(=O)c3ccc(F)cc3)c3ccccc32)c1C(=O)O ?
RGS4 pot: inactive; MrgX1 ag: inactive; RGS4 block: inactive; MrgX1 antag: inactive; MrgX1 PAM: inactive

What do the screens show for `O=C(O)CCSc1ccccn1`?
RGS4 pot: inactive; MrgX1 ag: inactive; RGS4 block: inactive; MrgX1 antag: inactive; MrgX1 PAM: inactive

How did COc1ccc(N2CCN(C(CNS(C)(=O)=O)c3ccco3)CC2)cc1 (configuration not stated) do in these assays?
RGS4 pot: inactive; MrgX1 ag: inactive; RGS4 block: inactive; MrgX1 antag: inactive; MrgX1 PAM: inactive

What do the screens show for `CCCc1ccc(Oc2cn[nH]c2-c2ccc(O)c(C)c2O)cc1`?
RGS4 pot: -9.1*; MrgX1 ag: inactive; RGS4 block: inactive; MrgX1 antag: -6.8*; MrgX1 PAM: inactive; RGS4 act valid: 93*; RGS4 act ctr: 94*; MrgX1 ant reconf: inactive; HEK293 Ca flux: inactive; HEK293 Ca counter: inactive; HEK293 Ca cntr2: inactive

How did c1ccc(Cn2nnc3cnccc32)cc1 do in these assays?
RGS4 pot: -8.4*; MrgX1 ag: inactive; RGS4 block: inactive; MrgX1 antag: -6.7*; MrgX1 PAM: inactive; RGS4 act valid: 0; RGS4 act ctr: 0; MrgX1 ant reconf: inactive; HEK293 Ca flux: inactive; HEK293 Ca counter: inactive; HEK293 Ca cntr2: inactive

Results for CCN(CC)c1ccc(/C=C/C(=O)c2cccnc2)cc1 ?
RGS4 pot: inactive; MrgX1 ag: inactive; RGS4 block: inactive; MrgX1 antag: inactive; MrgX1 PAM: inactive

Results for COc1cccc(NC(=O)Nc2nc(-c3ccc(OC)c(OC)c3)cs2)c1 ?
RGS4 pot: -8.1*; MrgX1 ag: inactive; RGS4 block: inactive; MrgX1 antag: -7*; MrgX1 PAM: inactive; RGS4 act valid: 92*; RGS4 act ctr: 85*; MrgX1 ant reconf: 22%*; HEK293 Ca flux: inactive; HEK293 Ca counter: inactive; HEK293 Ca cntr2: inactive

Results for COc1ccc(CC(=O)Nc2cccc(-c3nnc(-c4cccc(C)c4)o3)c2)cc1OC ?
RGS4 pot: -9.9*; MrgX1 ag: inactive; RGS4 block: inactive; MrgX1 antag: -12*; MrgX1 PAM: inactive; RGS4 act valid: 94*; RGS4 act ctr: 94*; MrgX1 ant reconf: 5.5%*; HEK293 Ca flux: inactive; HEK293 Ca counter: inactive; HEK293 Ca cntr2: inactive

What do the screens show for `Nc1ccccc1S(=O)(=O)C(F)F`?
RGS4 pot: inactive; MrgX1 ag: inactive; RGS4 block: inactive; MrgX1 antag: inactive; MrgX1 PAM: inactive

What do the screens show for `CC(=O)Nc1ccc(NC(=O)CS(=O)(=O)c2cn(CC(=O)N3CCCC3)c3ccccc23)cc1`?
RGS4 pot: inactive; MrgX1 ag: inactive; RGS4 block: inactive; MrgX1 antag: inactive; MrgX1 PAM: inactive
